Published values from different studies.
Lines come from different studies, so protocols differ.
Target: Tyrosine-protein kinase Fer (FER, Homo sapiens, UniProt P16591)

Cc1cnn2ncc(-c3ccnc(N(C)C)n3)c2c1 — remaining binding (binding; 1 µM): 92%
CC(=O)N1CCC(c2ccc(C(=O)NC(=N)N)cc2C(F)(F)F)CC1 — remaining binding (cell-free assay, competition with immobilised ligand; 1 µM): 96%
c1cnn2ncc(-c3ccnc(N4CCC45COC5)n3)c2c1 — remaining binding (binding; 1 µM): 91%
O=C(c1ccc(Nc2nccc(-c3cc4ccccc4s3)n2)cc1)N1CCC(N2CCCC2)CC1 — remaining binding (binding, competition with immobilised ligand; 1 µM): 100%
CS(=O)(=O)N1CCCC(NC(=O)[C@H](CCC2CCCCC2)NC(=O)c2ccc(CNC(=O)c3cnc4ccccn34)cc2)C1 (stereo partly drawn) — remaining binding (cell-free assay, competition with immobilised ligand; 0.1 µM): 99%
O=C(NCC1CCOCC1)c1n[nH]cc1NC(=O)c1c(F)cccc1F — remaining binding (binding, competition with immobilised ligand; 1 µM): 100%
CC1CCCN1c1nccc(-c2cnn3ncccc23)n1 (stereo not drawn) — remaining binding (binding; 1 µM): 100%
O=C(c1ccc(Nc2ncc(Cl)c(-c3cc4ccccc4s3)n2)cc1)N1CCC(N2CCCC2)CC1 — remaining binding (binding, competition with immobilised ligand; 1 µM): 76%
CCN1CCN(Cc2ccc(C(=O)Nc3ccc(C)c(Oc4ccc5c(c4)CC(=O)N5)c3)cc2C(F)(F)F)CC1 — remaining binding (binding, competition with immobilised ligand; 1 µM): 100%
CC(=O)c1c(NS(C)(=O)=O)c2cc(-c3ccc(Cl)cc3)c(-c3ccc(Cl)cc3Cl)nc2n(C)c1=O — remaining binding (cell-free assay, competition with immobilised ligand; 1 µM): 100%
Nc1ncc2c(n1)-c1c([nH]c3ccc(C#CC4CC4)cc13)CCCC2 — remaining binding (binding, competition with immobilised ligand; 1 µM): 100%
CC(=O)C1=C(C)N(c2cccc(C(F)(F)F)c2)C(=O)N[C@@H]1c1ccc(C#N)nc1 — remaining binding (cell-free assay, competition with immobilised ligand; 1 µM): 96.9%
CN(c1nccc(-c2cnn3ncccc23)n1)C1CC1 — remaining binding (binding; 1 µM): 100%
COc1cnc(Nc2cccc(S(N)(=O)=O)c2)nc1N1CCN(c2ccccc2)C(=O)C1 — remaining binding (binding, competition with immobilised ligand; 1 µM): 100%
O=C(NC[C@@H]1[C@H]2CN(C(=O)OCc3cc(C(F)(F)F)cc(C(F)(F)F)c3)C[C@@H]12)c1ccc2[nH]nnc2c1 — remaining binding (cell-free assay, competition with immobilised ligand; 1 µM): 97%
COc1ccnn2ncc(-c3ccnc(N(C)C)n3)c12 — remaining binding (binding; 1 µM): 100%
CNC(=O)[C@@H]1CC[C@@H](n2c(-c3ccc4cnccc4c3)nc3ccc(C(=O)NCc4cccc(C(N)=O)c4)cc32)C1 — remaining binding (binding, competition with immobilised ligand; 1 µM): 100%
C[C@@H]1CCN(c2nccc(-c3cnn4ncccc34)n2)C1 — remaining binding (binding; 1 µM): 100%
O=C(NCCCN1CCOCC1)c1ccc(Nc2nccc(-c3cc4ccccc4s3)n2)cc1 — remaining binding (binding, competition with immobilised ligand; 1 µM): 100%
CCC(=O)N[C@@H]1CC[C@H](C(=O)N(C)c2ccc(-c3nc4ccccc4o3)cc2)C1 — remaining binding (cell-free assay, competition with immobilised ligand; 1 µM): 99%
FC(F)(F)Oc1cccc(-c2cnc3ccc(-c4ccncc4)nn23)c1 — remaining binding (cell-free assay, competition with immobilised ligand; 5 µM): 90%
